Active and inactive are the calls of the source. No cut-off for these calls is given here.
Key:
[1] = Stability in human hepatocytes assessed compound turnover at 1 uM after 60 mins; assay type: ADME, cell-based, Hepatocyte; settings: read-out: Drug metabolism
[2] = Protein binding in human plasma fraction at 5 uM after 4.5 hrs LC-MS/MS-based rapid equilibrium dialysis method; assay type: ADME, cell-free; settings: read-out: PPB (converted)
[3] = Tmax in Sprague-Dawley rat liver at 10 mg/kg, po; assay type: ADME, organism-based
[4] = Cmax in C57BL/6J mouse liver at 10 mg/kg, po by LC-MS analysis; assay type: ADME, organism-based; parameters: dose 10 mg/kg, route oral
Procedure, shortened: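 Healthy C57BL/6 mice, groups of 15, given a single oral dose (0.3, 1, 3, 10 or 30 mg/kg) in 20% HP-β-CD. Blood drawn at 0.5 h. Three mice per group sacrificed at 0.5, 1, 2, 4 or 7 h, and compound in plasma and liver measured by LC−MS. Values rounded to whole numbers.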

Plasma [5] = experiment: Induction of IFNalpha levels in C57BL/6J mouse plasma at 0.3 mg/kg, po by ELISA; assay type: functional, organism-based
Plasma [6] = experiment: Upregulation of IP-10 mRNA expression levels in C57BL/6J mouse plasma at 0.3 mg/kg, po by RT-qPCR analysis (reference value: 1); assay type: functional
Liver [7] = experiment: Upregulation of IP-10 mRNA expression levels in C57BL/6J mouse liver at 3 mg/kg, po by RT-qPCR analysis (reference value: 1); assay type: functional
Plasma [8] = experiment: Effect on cytokine profile in C57BL/6J mouse plasma assessed as IL-12p70 levels at 3 mg/kg, po by multiplex assay (reference value: 560 pg/ml); assay type: functional
Procedure, shortened: (§1)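 Single oral gavage in 20% HP-β-CD to healthy C57BL/6 mice, groups of 15 at 0.3, 1, 3, 10 or 30 mg/kg. Three mice per group sacrificed at 0.5, 1, 2, 4 or 7 h. Plasma and liver cytokines by multiplex, maximum level reported, rounded to nearest multiple of 5.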

Liver [9] = experiment: Effect on cytokine profile in C57BL/6J mouse liver assessed as IL-12p70 levels at 10 mg/kg, po by multiplex assay (reference value: 5 pg/g); assay type: functional; procedure, shortened: as §1
Plasma [10] = experiment: Effect on cytokine profile in C57BL/6J mouse plasma assessed as IFNgamma levels at 0.3 mg/kg, po by multiplex assay; assay type: functional, organism-based; procedure, shortened: as §1
Liver [11] = experiment: Effect on cytokine profile in C57BL/6J mouse liver assessed as IFNgamma levels at 10 mg/kg, po by multiplex assay; assay type: functional; procedure, shortened: as §1
Liver [12] = experiment: Proinflammatory activity in C57BL/6J mouse liver assessed as IL-1beta levels at 10 mg/kg, po by multiplex assay; assay type: functional
Liver [13] = experiment: Proinflammatory activity in C57BL/6J mouse liver assessed as IL-1beta levels at 30 mg/kg, po by multiplex assay; assay type: functional
Plasma [14] = experiment: Proinflammatory activity in C57BL/6J mouse plasma assessed as CXCL-1 levels at 0.3 mg/kg, po by multiplex assay (reference value: 230 pg/ml); assay type: functional
Plasma [15] = experiment: Proinflammatory activity in C57BL/6J mouse plasma assessed as CXCL-1 levels at 30 mg/kg, po by multiplex assay (reference value: 230 pg/ml); assay type: functional
Liver [16] = experiment: Proinflammatory activity in C57BL/6J mouse liver assessed as CXCL-1 levels at 3 mg/kg, po by multiplex assay (reference value: 25 pg/g); assay type: functional
Liver [17] = experiment: Proinflammatory activity in C57BL/6J mouse liver assessed as CXCL-1 levels at 10 mg/kg, po by multiplex assay (reference value: 25 pg/g); assay type: functional
Plasma [18] = experiment: Proinflammatory activity in C57BL/6J mouse plasma assessed as TNFalpha levels at 3 mg/kg, po by multiplex assay (reference value: 70 pg/ml); assay type: functional
Plasma [19] = experiment: Proinflammatory activity in C57BL/6J mouse plasma assessed as TNFalpha levels at 10 mg/kg, po by multiplex assay (reference value: 70 pg/ml); assay type: functional
[20] = Cmax in cynomolgus monkey plasma at 9 mg/kg, po by LC-MS analysis; assay type: ADME, organism-based, Macaca fascicularis; parameters: dose 9 mg/kg, route oral
Procedure, shortened: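 Healthy cynomolgus monkeys received oral doses of 1, 3, 9 and 30 mg/kg, with a 2-week wash-out between doses. Systemic compound concentrations by LC−MS at 0.25, 0.5, 1, 2, 4, 8 and 24 h postdose.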

Cynomolgus monkey [21] = experiment: Plasma concentration in cynomolgus monkey at 1 mg/kg, po by LC-MS analysis; assay type: ADME, organism-based, Macaca fascicularis; settings: in vivo
Cynomolgus monkey [22] = experiment: Effect on cytokine profile in cynomolgus monkey plasma assessed as IP10 levels at 30 mg/kg, po after 24 hrs by Luminex assay (reference value: 18.5 pg/ml); assay type: functional, Macaca fascicularis
Procedure, shortened: (§2)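 Healthy cynomolgus monkeys given single oral doses of 1, 3, 9 and 30 mg/kg, with a 2-week wash-out planned between doses. Systemic cytokine levels in plasma were sampled at 0.5, 1, 2, 4, 9 and 24 h postdose.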

Cynomolgus monkey [23] = experiment: Effect on cytokine profile in cynomolgus monkey plasma assessed as IL-12P70 levels at 1 mg/kg, po after 24 hrs by Luminex assay (reference value: 2.17 pg/ml); assay type: functional, organism-based; settings: Macaca fascicularis; procedure, shortened: as §2
Cynomolgus monkey [24] = experiment: Proinflammatory activity in cynomolgus monkey plasma assessed as IL-6 levels at 30 mg/kg, po after 24 hrs by Luminex assay (reference value: 80 pg/ml); assay type: functional, Macaca fascicularis
Cynomolgus monkey [25] = experiment: Activation of monocytes in cynomolgus monkey plasma assessed as upregulation of MCP1 levels at 1 mg/kg, po after 24 hrs by Luminex assay (reference value: 385 pg/ml); assay type: functional, Macaca fascicularis
Cynomolgus monkey [26] = experiment: Induction of G-CSF in cynomolgus monkey plasma at 1 mg/kg, po after 24 hrs by Luminex assay (reference value: 85 pg/ml); assay type: functional, organism-based; settings: Macaca fascicularis; procedure, shortened: as §2
Cynomolgus monkey [27] = experiment: Anti-inflammatory activity in cynomolgus monkey plasma assessed as IL-10 levels at 9 mg/kg, po after 24 hrs by Luminex assay (reference value: 195 pg/ml); assay type: functional, Macaca fascicularis
Cynomolgus monkey [28] = experiment: Induction of ISG response in cynomolgus monkey plasma assessed as upregulation of Isg15 mRNA expression at 3 mg/kg, po after 24 hrs by Fluidigm RT-qPCR analysis (reference value: 1); assay type: functional, Macaca fascicularis
Procedure, shortened: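 Cynomolgus monkeys, single oral doses of 1, 3, 9 and 30 mg/kg with a planned 2-week wash-out between doses. Systemic ISG (ISG15, Mx1, OAS1) mRNA was measured by Fluidigm RT-qPCR at 1, 2, 4, 8 and 24 h postdose.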

Cynomolgus monkey [29] = experiment: Toxicity in cynomolgus monkey assessed as change in body temperature up to 30 mg/kg, po; assay type: organism-based, Macaca fascicularis; settings: in vivo
Cynomolgus monkey [30] = experiment: Activation of Kupffer cells in cynomolgus monkey liver at 30 mg/kg, po after 72 hrs by CD68 staining-based immunohistochemical analysis; assay type: functional, organism-based; settings: Macaca fascicularis
Procedure, shortened: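 Three 2.5-year-old male naive cynomolgus monkeys were dosed orally at 30 mg/kg and euthanized 72 h later. FFPE liver sections were stained for CD68 by IHC, alongside sections from unrelated control animals. Positive cells were counted over a 30 mm² area and expressed per mm². Statistics used a one-tailed t test with Welch correction.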

[31] = system: Toll-like receptor 7/8 (Homo sapiens); experiment: Agonist activity at TLR7/8 in human PBMCs assessed as decrease in intracellular HBV RNA levels in human hepatocytes infected with HBV genotype C for 12 days followed by exposure to conditioned supernatant from up to 5 uM compound treated PBMCs measured after 42 days

CCC[C@@H](CCO)Nc1nc(N)nc2c(F)cccc12
metabolised at 1 h, 1 µM [1]: 35% | fraction unbound at 4.5 h, 5 µM [2]: 0.34 | Tmax [3]: 30 min | Cmax [4]: 1420 ng/g | Activity (Plasma [5]): Below limit of detection | fold change (FC) (Plasma [6]): 15 | fold change (FC) (Liver [7]): 845 | Activity (Plasma [8]): 330 pg/mL | Activity (Liver [9]): 790 pg/g | Activity (Plasma [10]): Below limit of detection | Activity (Liver [11]): 430 pg/g | Activity (Liver [12]): 29525 pg/g | Activity (Liver [13]): 56615 pg/g | Activity (Plasma [14]): 2180 pg/mL | Activity (Plasma [15]): >10000 pg/mL | Activity (Liver [16]): 35575 pg/g | Activity (Liver [17]): 48485 pg/g | Activity (Plasma [18]): 1665 pg/mL | Activity (Plasma [19]): >10000 pg/mL | Cmax [20]: 815 ng/mL | Cp (Cynomolgus monkey [21]): 5.9 ng/mL | Activity (Cynomolgus monkey [22]): 8195 pg/mL | Activity (Cynomolgus monkey [23]): Below limit of detection | Activity (Cynomolgus monkey [24]): 5285 pg/mL | Activity (Cynomolgus monkey [25]): 2820 pg/mL | Activity (Cynomolgus monkey [26]): Below limit of detection | Activity (Cynomolgus monkey [27]): 3785 pg/mL | fold change (FC) (Cynomolgus monkey [28]): 145 | Activity (Cynomolgus monkey [29]): Non-Toxic | Activity (Cynomolgus monkey [30]): Active | Activity [31]: Active

— ChEMBL document CHEMBL4130635, “2,4-Diaminoquinazolines as Dual Toll-like Receptor (TLR) 7/8 Modulators for the Treatment of Hepatitis B Virus” (J Med Chem, 2018)
